Data set [1] has as its target T1, Proteasome Macropain subunit MB1 (Homo sapiens, UniProt P28074).
T1 sequence (P28074 whole entry): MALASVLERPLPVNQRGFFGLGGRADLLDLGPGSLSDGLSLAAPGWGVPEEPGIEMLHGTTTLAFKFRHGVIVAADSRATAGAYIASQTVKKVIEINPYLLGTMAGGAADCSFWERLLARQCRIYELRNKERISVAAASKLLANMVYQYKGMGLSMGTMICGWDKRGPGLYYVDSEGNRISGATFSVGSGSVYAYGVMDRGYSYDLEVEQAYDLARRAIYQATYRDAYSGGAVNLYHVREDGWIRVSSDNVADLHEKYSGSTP
In words: Inhibition of human chymotrypsin-like activity of 20S constitutive proteasome using Suc-LLVY-AMC as substrate preincubated for 15 mins followed by substrate addition by fluorescence assay.

The target in data set [2] is T2, Proteasome Macropain subunit MB1 (Homo sapiens) (UniProt P28074).
T2 sequence (whole entry): T1 sequence (P28074 whole entry)
The data set can be described thus: Inhibition of human chymotrypsin-like activity of 20S constitutive proteasome at 10 uM using Suc-LLVY-AMC as substrate preincubated for 15 mins followed by substrate addition by fluorescence assay relative to control.

Data set [3] deals with HGC-27. The data set can be described thus: Antiproliferative activity against human HGC27 cells after 72 hrs by MTT assay. It is filed as functional, cell-based. The settings on record: HGC-27, 72 h. The procedure, abridged: (§1)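 Cells kept at 37 °C, 5% CO2; HGC27 in RPMI-1640 and HepG2 in IMDM, each with 10% FBS and penicillin/streptomycin. Seeded at 1×10⁵ cells/well, then exposed to graded compound concentrations or 0.2% DMSO for 72 h. MTT (5 mg/mL) added for 4 h, formazan dissolved in DMSO, absorbance read at 570 nm. Inhibition = (A_control − A_sample)/A_control; IC50 from variable-slope sigmoidal fit.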
(Formazan colour is commonly taken as a measure of viable cells.)

Data set [4] deals with MV4-11. The data set can be described thus: Antiproliferative activity against human MV4-11 cells after 72 hrs by MTS/PMS assay. The format is functional, cell-based. The settings on record: MV4-11, 72 h. The procedure, abridged: (§2)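 Cells kept at 37 °C, 5% CO2; RPMI 8226 and MM.1S in RPMI-1640, MV-4-11 in IMDM, each with 10% FBS and penicillin/streptomycin. Seeding per well: RPMI 8226 5×10³, MM.1S 3×10⁴, MV-4-11 8×10³. Graded compound concentrations or 0.2% DMSO for 72 h. MTS/PMS added for 2-4 h at 37 °C, OD read at 490 nm minus 690 nm background. IC50 from variable-slope sigmoidal fit.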

Data set [5] deals with RPMI-8226. In words: Antiproliferative activity against human RPMI8226 cells after 72 hrs by MTS/PMS assay. It is filed as functional, cell-based. The settings on record: RPMI-8226, 72 h. The procedure, abridged: as §2
A short description of data set [6]: Stability in human liver microsomes at 1 uM measured after 30 mins in presence of NADPH by LC-MS/MS analysis. It is filed as ADME, Microsome. Conditions: 0.5 h. The procedure, abridged:
(§3)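 Pooled human liver microsomes at 1.0 mg/mL protein in 0.1 M phosphate buffer saline pH 7.4 with 1 mM NADPH, preincubated 5 min at 37 °C. Reaction started by adding test compound at 1 μM, then incubated 0, 10, 20 or 30 min. Compound disappearance monitored.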
For orientation: Liver microsomes are vesicles of endoplasmic reticulum, rich in cytochrome P450 enzymes.

Data set [7] deals with MM1.S. In words: Antiproliferative activity against human MM1S cells after 72 hrs by MTS/PMS assay. The format is functional, cell-based. The procedure, abridged: as §2
In data set [8] the target is T3, Proteasome subunit beta type-8 (Homo sapiens, UniProt P28062).
T3 sequence (P28062 whole entry): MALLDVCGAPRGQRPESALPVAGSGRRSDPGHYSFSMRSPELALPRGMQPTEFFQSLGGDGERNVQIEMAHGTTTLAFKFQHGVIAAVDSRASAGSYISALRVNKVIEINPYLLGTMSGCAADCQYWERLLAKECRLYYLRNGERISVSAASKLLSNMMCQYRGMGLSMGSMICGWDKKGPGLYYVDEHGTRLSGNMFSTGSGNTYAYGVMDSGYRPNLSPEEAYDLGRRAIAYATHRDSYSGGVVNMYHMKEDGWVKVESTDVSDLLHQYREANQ
In words: Inhibition of 20S immunoproteasome LMP7 (unknown origin) using Ac-ANW-AMC as substrate preincubated for 15 mins followed by substrate addition by fluorescence assay.

In data set [9] the test system is HepG2. In words: Antiproliferative activity against human HepG2 cells after 72 hrs by MTT assay. It is filed as functional, cell-based. Conditions: HepG2, 72 h. The procedure, abridged:
as §1

A short description of data set [10]: Stability in human liver microsomes assessed as drug degradation at 1 uM measured within 30 mins in presence of NADPH by LC-MS/MS analysis. It is filed as ADME, Microsome. The settings on record: read-out: Drug degradation. The procedure, abridged:
as §3

SMILES strings stand for the structures. pIC50: −log10 of the molar value. Where only a bound is given, the exact number is not on record here.

By pIC50 is commonly meant −log10 of the IC50, conventionally taken in molar units. Read a high pIC50 as a low IC50. For the compound `CCCc1ccc(OCC(=O)N(CC(=O)Nc2nc3ccc(OC)cc3s2)C(C)C)cc1`, the pIC50 in data set [1] was 5.95.
By inhibition is commonly meant the drop in the measured response relative to a control, in per cent. On to `CCCc1ccc(OCC(=O)N(CCC(=O)Nc2cccnc2)C(C)C)cc1`, for which, in data set [2], the inhibition amounted to 15.5%.
Consider `CCCCCc1ccc(OCC(=O)N(CC(=O)Nc2ccnnc2)C(C)C)cc1`, for which the pIC50 in data set [1] is 7.19.
The same measure, in the same setting: with `CCCc1ccc(OCC(=O)N(CC(=O)Nc2cccc(OC)c2)C(C)C)cc1` the figure was 5.70.
As for `CCCCc1ccc(OCC(=O)N(CC(=O)Nc2ccnnc2)C(C)C)cc1`, the pIC50 was 5.34 in data set [3]; less than 4.70 in data set [4]; less than 4.70 in data set [5]; less than 4.70 in [7]; less than 5.00 in [8]; 5.41 in data set [9]. Also, the pIC50 in data set [1] is 7.31. The Stability result in [6] is on record as “Stable”.
As for `CC(C)N(CC(=O)Nc1ccnnc1)C(=O)COc1ccc(CCO)cc1`, in [1], the pIC50 was 6.01.
Consider `CCCc1ccc(OCC(=O)N(CCC(=O)NCc2cccnc2)C(C)C)cc1`, for which the inhibition in data set [2] is 12.7%.
For `CCCc1ccc(OCC(=O)N(CC(=O)Nc2ccc(C(F)(F)F)cc2)C(C)C)cc1`, in [1], the pIC50 was 6.04.
Take `CCCc1ccc(OCC(=O)N(CC(=O)Nc2ccccc2OC)C(C)C)cc1`: the pIC50 in [1] is less than 5.00.
In the case of `CCCc1ccc(OCC(=O)N(CC(=O)Nc2ccc(OC)c(OC)c2)C(C)C)cc1`, the pIC50 in data set [1] is 5.33.
Take `CCCc1ccc(OCC(=O)N(CC(=O)Nc2cncnc2)C(C)C)cc1`: the pIC50 in data set [1] is 6.55. This pIC50 lies 1.22 log units higher than the previous one.
Consider `Cc1ccc(OCC(=O)N(CC(=O)Nc2ccnnc2)C(C)C)cc1`, for which the pIC50 in data set [1] is 6.32.
The same measure, in the same setting: with `CC(C)Cc1ccc(OCC(=O)N(CC(=O)Nc2ccnnc2)C(C)C)cc1` the figure was 6.93.
As for `CCCc1ccc(OCC(=O)N(Cc2nc(-c3cccnc3)no2)C(C)C)cc1`, the pIC50 in data set [3] is 5.47; in data set [4], less than 4.70; in [5], less than 4.70; in data set [7], less than 4.70; in [8], less than 5.00; in [9] it was 5.53. The compound further gave a pIC50 in data set [1] of 7.04. Moreover, the inhibition in [2] is 80.2%. Also, the metabolised at 0.5 h, 1 µM in data set [10] is greater than 50%.
`CCCc1ccc(OCC(=O)N(CC(=O)Nc2ccnnc2)C(C)C)cc1` gave a pIC50 in data set [1] of 7.05.
On the same count and under the same terms, with `CCCc1ccc(OCC(=O)N(CC(=O)Nc2ccc3ccccc3c2)C(C)C)cc1` the figure was 5.23; with `CCCc1ccc(OCC(=O)N(CC(=O)Nc2ccc(F)cc2)C(C)C)cc1`, 5.92.
On the same count and under the same terms, under `CCOc1ccc(OCC(=O)N(CC(=O)Nc2ccnnc2)C(C)C)cc1` stands 6.59.
`CCc1ccc(OCC(=O)N(CC(=O)Nc2ccnnc2)C(C)C)cc1` gave a negative-log IC50 (pIC50) in data set [1] of 6.61.
Still for that read-out and setting: under `CCCc1ccc(OCC(=O)N(CC(=O)Nc2ccc(OC)cc2)C(C)C)cc1` stands 6.02; under `CC(C)N(CC(=O)Nc1ccnnc1)C(=O)COc1ccc(Br)cc1`, 6.39.
Same read-out and setting: under `COC(=O)Cc1ccc(OCC(=O)N(CC(=O)Nc2ccnnc2)C(C)C)cc1` stands 5.81; under `CCCc1ccc(OCC(=O)N(CC(=O)Nc2ccncc2)C(C)C)cc1`, 7.00.
`CCCc1ccc(OCC(=O)N(CC(=O)Nc2ccc(C#N)cc2)C(C)C)cc1` showed a pIC50 in data set [1] of 6.44.
Consider `COc1ccc(OCC(=O)N(CC(=O)Nc2ccnnc2)C(C)C)cc1`, for which the pIC50 in [1] is 6.24.
For `CCCc1ccc(OCC(=O)N(CC(=O)NCc2cccnc2)C(C)C)cc1`, the inhibition in data set [2] was found to be 1.16%.
In the case of `CCCc1ccc(OCC(=O)N(CCNC(=O)Nc2cccnc2)C(C)C)cc1`, the inhibition in data set [2] worked out at 13.8%.
In turn, `CCCc1ccc(OCC(=O)N(CC(=O)Nc2cccnc2)C(C)C)cc1` showed an inhibition in data set [2] of 58.2%. Besides, the Stability entry in data set [6] is “Stable”. In addition, the pIC50 in data set [1] is 5.77.
In data set [1], `CCCc1ccc(OCC(=O)N(CC(=O)Nc2ccccn2)C(C)C)cc1` showed a pIC50 of 6.08.
Same read-out and setting: under `CCCc1ccc(OCC(=O)N(CC(=O)Nc2nncs2)C(C)C)cc1` stands 5.41; under `CCCc1ccc(OCC(=O)N(CC(=O)Nc2ccon2)C(C)C)cc1`, 5.70.
For `CCCc1ccc(OCC(=O)N(CC(=O)Nc2ccc(S(C)(=O)=O)cc2)C(C)C)cc1`, the pIC50 in data set [3] is 5.61; in data set [4], less than 4.70; in [5] it was less than 4.70; in data set [7], less than 4.70; in [8] it was less than 5.00; in [9] it was 5.54. In data set [1], this compound had a pIC50 of 6.64.
Consider `CCCc1ccc(OCC(=O)N(CCNC(=O)NCc2cccnc2)C(C)C)cc1`, for which the inhibition in data set [2] came to 38.7%.
In [1], `CCCc1ccc(OCC(=O)N(CC(=O)Nc2cnccn2)C(C)C)cc1` gave a pIC50 of 6.40.
On to `CCCc1ccc(OCC(=O)N(CCNC(=O)c2cccnc2)C(C)C)cc1`, for which, in [2], the inhibition came to 30.8%.
`CC(C)N(CC(=O)Nc1ccnnc1)C(=O)COc1ccc(C(F)(F)F)cc1`: in data set [1], the pIC50 is 6.02.

The values are drawn from ChEMBL document CHEMBL4325885, “Design, synthesis, and biological evaluation of novel phenol ether derivatives as non-covalent proteasome inhibitors” (Eur J Med Chem, 2019).
